This is a sample that favours compounds with a hit; in the whole collection about 3% have one here.
PvdQ inh = blocks Pseudomonas aeruginosa PvdQ acylase activity; purified PvdQ acylase, fluorescence plate reader; inhibition, % at 10 µM; 340,000 compounds, 0.063% hits; AID 488965; in the data active means inhibition above about 30%, passing the limit was not always enough; inconclusive means no clear call, values can overlap the other calls
PfHsp90 set2 = inhibits growth of yeast expressing Plasmodium falciparum Hsp90 | S. cerevisiae expressing PfHsp90, BacTiter-Glo ATP, 48 h; yeast lacking PDR1 and PDR3 efflux regulators | inhibition, % at 9.4 µM | 310,000 compounds, 0.32% hits;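 active means every replicate shows inhibition above about 80%, whatever the replicate mean, limit read from the data; inconclusive means mean inhibition reaches the set limit but some replicate falls short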
T cruzi inh = T. cruzi replication inhibition | T. cruzi beta-gal in NIH3T3, luminescence, 90 h | inhibition, % (concentration not given with the values) | 300,000 compounds, 1.4% hits;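 active means mean inhibition across valid replicates above about 55%, limit read from the data; inconclusive means mean below that limit but half or more replicates reach it; inactive means mean below it, under half of replicates reach it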;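 further: signal also drops with host cell toxicity which is not excluded here; higher percent means less beta-gal luminescence so fewer parasites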
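System: NIH/3T3 fibroblasts plus reporter T. cruzi. Medium: DMEM plus 2% FBS. Probe or stimulus: 5000 reporter trypomastigotes per well. Compound: single 50 nL compound addition per well in DMSO. Incubation: co-culture of at least 90 h after 3 h attachment. Detection: GalScreen β-gal luminescence, detergent lysis, 60 min. Evaluation: parasite load inhibition, %.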
HSF1 activator = increases HSF-1 driven luciferase reporter signal; NIH3T3-HGL HSF-1 luciferase reporter, MG132, 8 h; 100% = twice DMSO control signal; activation, % at 9 µM; 300,000 compounds, 1.7% hits; AID 504408;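 active means mean replicate activation of at least 50% with a set share of replicates each reaching 50%; inconclusive means only one of those two conditions met; inactive means mean below 50% and too few replicates reaching it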
N-glyco inh = blocks N-linked glycosylation in D54 reporter cells | reporter increase, % at 12.5 µM | 360,000 compounds, 0.23% hits | D54 ERlucT glycosylation luciferase reporter, 24 h; percent of 100 nM tunicamycin response;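 active means mean luciferase reporter signal, scaled so untreated is 0 and the glycosylation-blocking control 100, at or above a set limit in every replicate; inconclusive means mean reaches the limit but not every replicate does; inactive means mean below the limit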;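 further: luciferase carries N-glycosylation sites so blocking glycosylation raises the light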
CaV13 ICDI inh = Primary screen for inhibitors of IQ motif and Ca2+-dependent inactivation inhibitor domain binding in CACNA1D, Förster resonance energy transfer in living cells, …; HEK cells, CFP/YFP FRET ICDI-IQ, plate reader, 10 min; percent FRET-ratio fall versus neutral wells; inhibition, % at 12.3 µM; 340,000 compounds, 0.098% hits;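 active means mean replicate inhibition of at least 30% and at least 1% of replicates passing that level; inconclusive means only one of the two criteria is met; inactive means neither criterion is met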
Numbers stand for hits.

How did C[C@@H]1CNCCN1c1ccc(N2CC[C@@H](O)C2)c(C#N)c1 do in these assays?
CaV13 ICDI inh: inactive

Results for c1ccc(Cc2cnc(N3CCNCC3)nc2)cc1 ?
CaV13 ICDI inh: inactive

Results for CCOc1cc(C2NCc3ccccc3-n3cccc32)ccc1O (centres undefined) ?
PvdQ inh: inactive; PfHsp90 set2: inactive; T cruzi inh: inactive; HSF1 activator: inactive; N-glyco inh: inactive; CaV13 ICDI inh: inactive

What do the screens show for `O=C(NCC(c1cccnc1)N1CCN(c2ccccc2F)CC1)Oc1ccccc1` (centres undefined)?
PvdQ inh: inactive; PfHsp90 set2: inactive; T cruzi inh: 65; HSF1 activator: inactive; N-glyco inh: inactive; CaV13 ICDI inh: inactive

What do the screens show for `c1ccc(Nc2ccc3ccccc3c2)cc1`?
PvdQ inh: inactive; PfHsp90 set2: inactive; N-glyco inh: inactive

Results for COC(=O)C[C@]1(C(=O)OC)CN(C#N)N(c2ccc(Cl)cc2)C12c1ccccc1-c1ccccc12 ?
PvdQ inh: inactive; PfHsp90 set2: inactive; T cruzi inh: inactive; HSF1 activator: inactive; N-glyco inh: inactive; CaV13 ICDI inh: inactive

Results for C=CCNC(=O)c1c(N)n(Cc2ccco2)c2nc3ccccc3nc12 ?
PvdQ inh: inactive; PfHsp90 set2: inactive; T cruzi inh: inactive; HSF1 activator: 134; N-glyco inh: inactive; CaV13 ICDI inh: inactive

Results for CN1c2ccc([N+](=O)[O-])cc2CC2(C(=O)NC(=O)NC2=O)C1c1ccccc1 (centres undefined) ?
PvdQ inh: inactive; PfHsp90 set2: inactive; T cruzi inh: inactive; HSF1 activator: inactive; N-glyco inh: inactive; CaV13 ICDI inh: inactive

What do the screens show for `CC1(C)C(=O)CCC2C1=CCC1C2CCC2(C)C(O)CCC12` (centres undefined)?
PvdQ inh: inactive; N-glyco inh: inactive; CaV13 ICDI inh: inactive

Results for CN1C(=O)C(C)(C2=CCCCC2)C(=O)NC1=S (centres undefined) ?
PvdQ inh: inactive; PfHsp90 set2: inactive; N-glyco inh: inactive; CaV13 ICDI inh: inactive

What do the screens show for `COc1ccc(OC(=O)N(C)C[C@@H]2OCc3ccccc3-c3c(n(C)c4ccccc34)C(=O)N([C@H](C)CO)C[C@@H]2C)cc1`?
N-glyco inh: inactive; CaV13 ICDI inh: inactive

Results for CN(C)c1ccc(-[n+]2c(-c3ccccc3)cc(-c3ccccc3)cc2-c2ccccc2)cc1 ?
PvdQ inh: inactive; PfHsp90 set2: inactive; T cruzi inh: 61; HSF1 activator: inactive; N-glyco inh: inactive; CaV13 ICDI inh: inactive

How did CC/C(=C\C=C\[C@@H]1C=C[C@@H]2CCC[C@H]2[C@@H]1C(=O)c1ccc[nH]1)[C@@H]1O[C@@H]([C@@H](C)C(=O)O)CC[C@@H]1C do in these assays?
PvdQ inh: inactive; T cruzi inh: 65; HSF1 activator: inactive

Results for CCCCCCOc1ccc(CN2CCN(C)CC2)cc1 ?
PvdQ inh: inactive; T cruzi inh: 68; HSF1 activator: inactive; N-glyco inh: inactive; CaV13 ICDI inh: inactive

What do the screens show for `Cn1c(NN=O)nc2ccccc21`?
PvdQ inh: inactive; PfHsp90 set2: inactive; T cruzi inh: 55; HSF1 activator: inactive; N-glyco inh: inactive; CaV13 ICDI inh: inactive

What do the screens show for `CCOc1cccc(C2NCc3ccccc3-n3cccc32)c1O` (centres undefined)?
PvdQ inh: inactive; PfHsp90 set2: inactive; T cruzi inh: inactive; HSF1 activator: 93; N-glyco inh: inactive; CaV13 ICDI inh: inactive

Results for COc1cccc(C(=O)NCCN2CCC3(CC2)C(=O)NCN3c2ccccc2)c1 ?
CaV13 ICDI inh: inactive

How did COC12CCC3(CC1C(C)(O)C(C)(C)C)[C@H]1Cc4ccc(O)c5c4[C@@]3(CCN1CC1CC1)C2O5 (some centres undefined) do in these assays?
PvdQ inh: inactive; N-glyco inh: 59

Results for C[C@H]1C[C@@H](C)C(=O)[C@@H]([C@H](O)CC2CC(=O)NC(=O)C2)C1 ?
PvdQ inh: inactive; PfHsp90 set2: 106; T cruzi inh: 58; HSF1 activator: inactive; N-glyco inh: inactive

Results for Fc1ccc(CCNCc2ccc(Cl)c(Cl)c2)cc1 ?
PvdQ inh: inactive; PfHsp90 set2: inactive; T cruzi inh: 67; HSF1 activator: inactive; N-glyco inh: inactive; CaV13 ICDI inh: inactive

What do the screens show for `COc1ccc(CCNCc2ccc(Br)cc2)cc1OC`?
PvdQ inh: inactive; PfHsp90 set2: inactive; T cruzi inh: inactive; HSF1 activator: 51; N-glyco inh: inactive; CaV13 ICDI inh: inactive

Results for Cc1ccsc1C(=O)C1CCCN(Cc2cnc(N)nc2)C1 (centres undefined) ?
PvdQ inh: inactive; PfHsp90 set2: inactive; T cruzi inh: inactive; HSF1 activator: inactive; N-glyco inh: inactive; CaV13 ICDI inh: inactive

How did O=C1NC(=O)N(c2ccccc2)C(=O)/C1=C\c1ccc([N+](=O)[O-])s1 do in these assays?
T cruzi inh: inactive; HSF1 activator: inactive; CaV13 ICDI inh: inactive

How did CCCCn1c(C)c(C(=O)OCC)c2c(CN3CCOCC3)c(O)ccc21 do in these assays?
PvdQ inh: inactive; PfHsp90 set2: inactive; T cruzi inh: inactive; HSF1 activator: 72; N-glyco inh: inactive; CaV13 ICDI inh: inactive

What do the screens show for `CCOC(=O)[C@]12Cc3cc4ccccc4cc3[C@H]1N(Cc1ccccc1)C(=O)c1ccccc12`?
CaV13 ICDI inh: inactive

How did C[C@H](CO)N1C[C@H](C)[C@H](CN(C)C(=O)Oc2ccccc2)OCc2cnnn2CCCC1=O do in these assays?
N-glyco inh: inactive; CaV13 ICDI inh: inactive

What do the screens show for `O=c1cccc2n1CC1CC2CN(c2nc(N3CCCCC3)nc(N3CCCCC3)n2)C1` (centres undefined)?
PvdQ inh: inactive; PfHsp90 set2: inactive; T cruzi inh: inactive; HSF1 activator: 58; N-glyco inh: inactive; CaV13 ICDI inh: inactive

How did CC(C)(C)NC(=O)NC(=O)CN1CC=C(c2ccccc2)CC1 do in these assays?
PvdQ inh: inactive; PfHsp90 set2: inactive; T cruzi inh: inactive; HSF1 activator: 61; N-glyco inh: inactive; CaV13 ICDI inh: inactive

Results for Nc1ccc2ccc3cccc[n+]3c2c1 ?
PvdQ inh: inactive; PfHsp90 set2: inactive; T cruzi inh: inactive; HSF1 activator: inactive; N-glyco inh: inactive; CaV13 ICDI inh: active

What do the screens show for `CN1CCN(Cc2nc3ccccc3n2C)CC1`?
PvdQ inh: inactive; T cruzi inh: inactive; HSF1 activator: inactive; N-glyco inh: inactive; CaV13 ICDI inh: inactive

What do the screens show for `Cc1ccc(NC2=NCCCS2)cc1Cl`?
PvdQ inh: inactive; PfHsp90 set2: inactive; T cruzi inh: inactive; HSF1 activator: inactive; N-glyco inh: inactive; CaV13 ICDI inh: inactive

Results for CCCCn1nnnc1C(CCSC)N1CCC2(CC1)C(=O)NCN2c1ccccc1 (centres undefined) ?
N-glyco inh: inactive; CaV13 ICDI inh: inactive

Results for COC(=O)[C@H]1C[C@@H]1[C@H](NP(=O)(c1ccccc1)c1ccccc1)c1ccccc1 ?
PvdQ inh: inactive; PfHsp90 set2: inactive; T cruzi inh: inactive; HSF1 activator: inactive; N-glyco inh: inactive; CaV13 ICDI inh: inactive

What do the screens show for `CN1CN(c2ccccc2)C2(CCN(CCCSc3ccccc3NC(=O)/C=C/c3ccccc3)CC2)C1=O`?
PvdQ inh: inactive; PfHsp90 set2: inactive; HSF1 activator: inactive; N-glyco inh: 30; CaV13 ICDI inh: inactive

Screening results deposited in PubChem BioAssay by Broad Institute.
